The source of these data is PMC2628580 (Chemistry & biology, 2008).

Assay [1] has as its target T1, rat OR-I7 (Rattus norvegicus, UniProt P23270).
T1 sequence (P23270 1-327): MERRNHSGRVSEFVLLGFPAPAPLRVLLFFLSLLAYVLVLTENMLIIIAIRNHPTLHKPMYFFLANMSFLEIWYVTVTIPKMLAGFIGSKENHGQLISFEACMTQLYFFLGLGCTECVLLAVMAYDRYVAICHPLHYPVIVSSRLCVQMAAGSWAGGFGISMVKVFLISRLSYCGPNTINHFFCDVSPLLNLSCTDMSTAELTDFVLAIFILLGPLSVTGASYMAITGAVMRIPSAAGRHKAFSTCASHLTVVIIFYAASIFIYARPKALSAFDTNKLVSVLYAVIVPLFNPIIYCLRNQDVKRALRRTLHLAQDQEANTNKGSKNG
The assay is classed as cell-based. The conditions noted are these: for potency compared with n-alkanals (in words): activation dose-response curves; for activation of OR-I7 (in words): dose-response by calcium imaging; for maximal efficacy relative to 10 μM 1: mean ± SEM; for OR-I7 response at 30 μM (in words): calcium imaging trace of a GFP+ OSN. Put shortly:
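Dissociated olfactory neurons from male Sprague-Dawley rats (6-7 wk) infected with adenovirus encoding OR-I7 plus separate GFP. GFP+ cells were fura-2AM loaded for 45 min at room temperature and imaged at 380/510 nm every 4 s. The compound came from 0.5M DMSO stock with DMSO-matched dilutions, given as 4 s pulses 3.25 min apart. Each movie was flanked by 10 μM normalizing stimuli and ΔF/F normalized to the trend line. Hill fit used ≥3 cells per point; EC50 ± SD.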

A further assay deals with rat OSNs. As to the kind of experiment: Panel screening of 1190 viable rat OSNs by calcium imaging. Type of assay: cell-based. Particulars: 30 μM, 1190 tested rat OSNs. The method, boiled down:
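Whole olfactory epithelium from uninfected rats was dissociated (collagenase, dispase), plated on concanavalin A coverslips and kept at 32 °C. Cells were loaded with fura-2AM and imaged at room temperature. Each test compound was given individually at 30 μM in random order, 5 min apart, with a DMSO vehicle application. 10 μM forskolin came last for normalization and viability. Responding cells were counted among 1190 tested.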

The target in assay [2] is T1, rat OR-I7. Nature of the assay: Antagonism of octanal. The assay is classed as cell-based. The conditions noted are these: against saturating 10 μM C8. The method, boiled down:
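GFP+ OR-I7-expressing rat olfactory neurons were imaged with fura-2 at room temperature under continuous Ringer perfusion at pH 7.4. The test compound at various concentrations was co-applied with 10 μM octanal. The response was normalized to a trend line between flanking stimuli. An antagonist had to give under 90% of the octanal-alone response. Ratios are mean ± SEM. Inhibition curves were Hill-fitted, with at least three cells per point and IC50 ± SD.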

The test system of the next assay is OR-I7. Particulars: vapor phase; ref Araneda et al., 2000; Zhao et al., 1998; cited from earlier work.

Structures are written as SMILES. Entries after “also recorded” stand apart in the source; their conditions may differ.

Regarding `O=CCCCCC1CC1` [Compound 2], at rat OR-I7 [1], the “potency compared with n-alkanals (in words)” value was “more potent than C8”, the “activation of OR-I7 (in words)” value is listed as “strongly activated” and the “maximal efficacy relative to 10 μM 1” value is listed as 0.99 ± 0.02. Besides, the “fold more potent than C7” value on rat OR-I7 [1] (compound 2 vs C7, identical extended length) is listed as 40 fold.

On to `O=CCCCC1CCC1` [Compound 3], for which, on rat OR-I7 [1], the “OR-I7 response at 30 μM (in words)” value is given as “near saturating level”, the “potency compared with n-alkanals (in words)” value is on record as “more potent than both”, the “activation of OR-I7 (in words)” value is given as “strongly activated” and the “maximal efficacy relative to 10 μM 1” value came out at 1.06 ± 0.1. For the same compound, the “difference in activity between compound 4 and compound 3” value at rat OR-I7 [1] (ratio of EC50, compound 3 vs compound 4) amounted to 163 fold.

Regarding `O=CCCC1CCCC1` [Compound 4], on rat OR-I7 [1], the “OR-I7 response at 30 μM (in words)” value is “unresponsive” and the “activation of OR-I7 (in words)” value is “weakly or not at all; also recorded: marginally active”.

For `O=CCC1CCCCC1` [Compound 5], the “activation of OR-I7 (in words)” value at rat OR-I7 [1] was “weakly or not at all; also recorded: inactive; also recorded: no substantial activity”. Also, the “percentage of OSNs activated” value with rat OSNs was 3.4%.

Consider `O=CC1CCCCCC1` [Compound 6], for which the “activation of OR-I7 (in words)” value at rat OR-I7 [1] is “weakly or not at all; also recorded: inactive”. On rat OR-I7 [2], the “antagonism of C8 activation of OR-I7 (in words)” value is listed as “antagonize C8 activity”. Further, in the assay on rat OSNs, the “percentage of OSNs activated” value came to 3.6%.

In the case of `CCC1CCC(CC=O)CC1` (stereo not shown) [Compound 11], on rat OR-I7 [1], the “potency compared with n-alkanals (in words)” value is “more active than C8”. For the same compound, the “maximal efficacy relative to 10 μM octanal” value on rat OR-I7 [1] (cis/trans mixture) is 1.07 ± 0.05.

Take `CCCC=O` [Compound C4, reference compound]: the “activation of OR-I7 (in words)” value at rat OR-I7 [1] is “inactive; also recorded: neither type of activity”. Besides, at rat OR-I7 [2], the “antagonism of C8 activation of OR-I7 (in words)” value is given as “failure of C4 (3.9Å) to antagonize C8 activation; also recorded: neither type of activity”.

For the compound `CCCCC=O` [Compound C5, reference compound], the “activation of OR-I7 (in words)” value at rat OR-I7 [1] is “inactive”.

As to `CCCCCC=O` [Compound C6, reference compound], the “activation of OR-I7 (in words)” value at rat OR-I7 [1] was “marginally active”. For the same compound, in the assay with OR-I7, the “activation of OR-I7 by EOG (in words)” value is reported as “no activation”.

`CCCCCCC=O` [Compound C7, reference compound]: the “increase in activity in the step from C6 to C7” value on rat OR-I7 [1] (C7 vs C6, calcium imaging) was determined as 145 fold. Also, the “maximal efficacy relative to 10 μM 1” value at rat OR-I7 [1] is listed as 0.86 ± 0.07. Besides, in the assay with OR-I7, the “activation of OR-I7 by EOG (in words)” value was “activation”.

As to `CCCCCCCC=O` [Compound C8, octanal, reference compound], on rat OR-I7 [1], the “maximal efficacy relative to 10 μM 1” value is 0.89 ± 0.02. In addition, the “percentage of OSNs activated” value in the assay with rat OSNs stood at 5.9%.
